Bioassay records (PubChem BioAssay)
TAAR1 agonist: agonists of human TAAR1 | Q96RJ0 | CHO RD-HGA16 TAAR1, Fluo-8 calcium fluorescence; vehicle wells 0%, saturating PEA agonist 100% | activation, % at 3 µM | actives 0.99% (n = 360,000) | AID 624467;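 active means activation above the mean activation of all test compounds in the run plus 3 SD, cut at about 38% in these data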
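Test system: RD-HGA16 (CHO) cells co-expressing Gα16 and hTAAR1 | Doses: Single dose, 3 µM | Schedule: 17-24 h seeding, 75 min 37 °C dye, 30 min RT | Evaluation: % activation from peak over basal fluorescence ratio, DMSO-to-PEA scaled | Technique: Kinetic Fluo-8 calcium fluorescence | Benchmarks: Low control DMSO, high control PEA (EC100)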
OX1R antag-1: antagonists of human orexin 1 receptor (OX1R). actives 1.8% (n = 330,000). AID 485270. inhibition, % at 6.6 µM. OX1R-expressing cells, FRET antagonist read-out; in the data active means inhibition mostly above about 38%, no sharp cut-off; inactive means mostly below about 40%;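 further: 0% = agonist challenge alone and 100% = reference antagonist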
Target sequence (O43613 whole entry, looked up): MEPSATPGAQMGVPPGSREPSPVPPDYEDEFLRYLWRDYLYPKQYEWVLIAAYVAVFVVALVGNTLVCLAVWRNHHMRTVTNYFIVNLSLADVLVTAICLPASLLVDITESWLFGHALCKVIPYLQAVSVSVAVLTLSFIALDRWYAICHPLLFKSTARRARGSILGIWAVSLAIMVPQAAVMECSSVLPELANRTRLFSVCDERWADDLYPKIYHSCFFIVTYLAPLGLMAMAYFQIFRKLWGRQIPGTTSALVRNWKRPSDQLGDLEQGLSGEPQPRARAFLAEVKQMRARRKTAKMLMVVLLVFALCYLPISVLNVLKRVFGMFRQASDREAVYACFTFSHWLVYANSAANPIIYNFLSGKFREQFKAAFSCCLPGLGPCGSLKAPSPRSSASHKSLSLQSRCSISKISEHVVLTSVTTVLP
CHO parental Ca: counter-screen for OX1R antagonists: effect in parental CHO cells; actives 0.63% (n = 330,000); inhibition, % at 5.6 µM; parental CHO-K1, ATP-induced calcium, Fluo-8 fluorescence;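 active means inhibition above that plate's mean sample inhibition plus 3 SD, cut at about 26% in these data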;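 further: 0% = ATP-challenged DMSO wells and 100% = DMSO wells without ATP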
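Test system: parental CHO cells; detection: calcium-sensitive Fluo-8 fluorescence; evaluation: percent inhibition of calcium signal; also added: ATP as calcium-mobilizing challenge; repeats: one well per compound; control set: ATP-challenged DMSO wells low, unchallenged DMSO wells high; compound: single nominal dose of 5.6 µM per compound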
OX1R antag-2: human HCRTR1 antagonism. inhibition, % at 5 µM. actives 0.43% (n = 330,000). O43613. CHO/OX1R cells, Fluo-8 calcium fluorescence, orexin A. AID 434989;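 active means inhibition above its plate's threshold, mean inhibition of all tested compounds on the plate plus 3 SD, cut at about 37% in these data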;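 further: 0% = orexin A challenge wells and 100% = SB-334867-A antagonist wells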
TAAR1 antag: antagonists of human TAAR1 | CHO RD-HGA16 TAAR1, Fluo-8 calcium fluorescence, antagonist | inhibition, % at 3 µM | AID 624466 | actives 1.5% (n = 360,000);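 active means inhibition above a per-plate cutoff, the mean inhibition of test compounds on that plate plus 3 SD, cut at about 49% in these data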;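 further: 0% = DMSO plus EC80 beta-PEA response and 100% = DMSO alone without agonist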
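test system = CHO RD-HGA16 cells bearing hTAAR1 | replication = singlicate | controls = DMSO-only wells and EC80 β-PEA-stimulated wells | reagent = EC80 β-phenethylamine stimulus | read-out basis = percent inhibition of PEA-evoked calcium signal, max/basal emission ratio | schedule = seeding 17-24 h prior, 75-min 37 °C, 30-min RT dye loading | signal = kinetic Fluo-8 calcium fluorescence measurement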
TAAR1 ag confirm: human TAAR1 agonism, confirmed. shares compounds with TAAR1 agonist. CHO RD-HGA16 TAAR1, Fluo-8 calcium fluorescence; scaled: DMSO 0%, maximal phenethylamine 100%. activation, % at 3 µM. actives 82% (n = 2,400). AID 651783;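 active means activation above a cutoff set at the run's mean compound activation plus 3 SD, cut at about 39% in these data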
Ga16 nonsel ag: nonselective agonist in parental cells, TAAR1 agonist counter-screen; shares compounds with TAAR1 agonist; CHO-Ga16 parental, Fluo-8 calcium fluorescence; normalized to maximal ATP response, DMSO zero; activation, % at 3 µM; actives 50% (n = 2,400);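 active means activation above the run cutoff, the mean activation over all tested wells plus 3 SD, cut at about 12% in these data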;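 further: 0% = DMSO wells and 100% = maximal ATP response on the peak over basal ratio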
TAAR1 desensitize: counter-screen for human TAAR1 agonists: agonists that desensitize TAAR1. shares compounds with TAAR1 agonist. CHO RD-HGA16 hTAAR1, Fluo-8 calcium, beta-PEA response inhibition. inhibition, % at 3 µM. actives 46% (n = 2,400);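 active means inhibition above the run cutoff, the mean inhibition of all test compounds plus 3 SD, cut at about 49% in these data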;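 further: beta-PEA stimulus applied at its EC80; loss of beta-PEA calcium signal after compound pretreatment read as receptor desensitization; 0% = DMSO with beta-PEA at EC80 and 100% = DMSO alone without agonist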
Ga16 nonsel ant: nonselective Ga16 antagonism, counter-screen; shares compounds with TAAR1 agonist; CHO-Ga16 ATP-induced calcium, Fluo-8 fluorescence; inhibition, % at 3 µM; actives 39% (n = 2,400); AID 651952;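 active means inhibition above the plate's mean compound inhibition plus 3 SD, computed per plate, cut at about 22% in these data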;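 further: 0% = EC80 ATP with DMSO and 100% = DMSO wells without ATP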
* marks the source's active call; other numbers are inactive results; / = not tested or not shown. Sampled rows, rich in hits. Any-hit rate of the full collection: about 3.9%.

SMILES	TAAR1 agonist	OX1R antag-1	CHO parental Ca	OX1R antag-2	TAAR1 antag	TAAR1 ag confirm	Ga16 nonsel ag	TAAR1 desensitize	Ga16 nonsel ant
O=C1/C(=C\c2cccc(O)c2O)SC(=S)N1Cc1ccccc1	49.7*	2.0	1.7	-5.2	-17.3	21.5	17.9*	21.6	28.8*
OC(COC(c1ccc(F)cc1)c1ccc(F)cc1)CN1CCCC(C(F)(F)F)C1 (stereo unspecified)	69.5*	14.5	3.4	-30.1	38.1	79.1*	2.6	57.7*	14.0
O=C(NCC(c1ccco1)N1CCc2ccccc2C1)C(=O)Nc1ccccc1F (stereo unspecified)	46.2*	43.0	7.2	-16.0	16.0	48.5*	1.8	15.7	17.9
Cc1cc(C(=O)CSc2nnnn2C)c(C)n1CCc1ccc(F)cc1	43.8*	1.6	-11.1	-15.0	11.2	63.4*	5.8	13.6	9.6
CSCCC(NC(=O)c1ccco1)C(=O)N1CC(C)OC(C)C1 (stereo unspecified)	14.6	3.7	-8.8	-5.7	-12.1	/	/	/	/
N/C(=N\N=C/c1ccc(F)cc1)N/N=C\c1ccc(F)cc1	70.1*	10.0	27.2	-8.0	62.6*	80.6*	4.1	76.8*	2.0
CC(C)=NNc1nc2c(c(=O)[nH]c(=O)n2C)n1CCc1ccccc1	46.9*	13.6	-6.5	-18.6	-13.2	36.6	1.6	3.4	17.7
Cc1ccnc(Nc2nc(-c3ccccc3)cs2)c1	0.1	27.1	-20.9	-29.2	-15.4	/	/	/	/
O=C(c1cccc(S(=O)(=O)N2CCCCC2)c1)N(CCc1ccccc1)Cc1ccccc1	1.1	14.8	-16.9	-28.8	23.9	/	/	/	/
Cc1ccccc1S(=O)(=O)N1C(c2ccc(Cl)cc2)CC=C(C(=O)O)C1c1cccc(Cl)c1 (stereo unspecified)	0.7	/	/	/	2.7	/	/	/	/
O=C(O)c1ccc2c3c(cccc13)C(=O)N(c1cccc3ccccc13)C2=O	-1.3	24.7	-12.2	-9.6	4.5	/	/	/	/
Cc1c(NC(=O)C(C)C)cccc1-c1nc2ncccc2o1	0.4	-2.7	0.1	-18.5	3.1	/	/	/	/
COCCn1nnnc1CN(CCc1ccccc1)Cc1cc2cc(OC)ccc2[nH]c1=O	82.6*	19.8	-3.6	-13.6	38.9	79.4*	8.5	47.8	12.7
CN1OC[C@@H]2CN(C(=S)NCCc3ccccc3)[C@H](c3ccc(-n4ccnc4)cc3)C[C@@H]21	47.2*	/	/	/	-7.6	48.9*	6.6	6.1	9.8
Cc1ccccc1C(=O)Oc1cc(N)n(S(=O)(=O)c2ccccc2)n1	83.8*	18.4	-14.2	-27.1	40.8	8.3	0.7	-8.0	10.1
CC(=O)NC(c1cccc(F)c1)c1nc(-c2ccoc2)cs1 (stereo unspecified)	1.6	/	/	/	-10.2	/	/	/	/
CCOc1ccc(N2C(=O)c3ccc(C(=O)OCC(=O)N(CC)C4CCS(=O)(=O)C4)cc3C2=O)cc1 (stereo unspecified)	10.9	17.0	0.9	-8.9	9.5	/	/	/	/
COc1ccc2ccccc2c1-c1sc(Nc2ccccc2)n[n+]1-c1ccc(F)cc1	64.0*	15.1	-10.8	-9.7	-11.7	51.8*	25.4*	46.1	37.0*
CCN1CCc2nc3sc(C(=O)N4CCc5ccccc5C4)c(N)c3cc2C1	79.7*	30.1	-14.9	-9.6	13.8	66.8*	4.0	11.9	13.2
O=c1ccc(-c2ccc(S(=O)(=O)N3CCN(c4cccc(Cl)c4)CC3)o2)n[nH]1	0.0	8.1	-10.1	-10.8	6.1	/	/	/	/
O=C(NCc1ccco1)c1ccc2nccnc2c1	0.7	33.7	-2.2	-6.2	2.9	/	/	/	/
Cc1ccc(-c2nn(-c3ccccc3)cc2CSC(=N)N)cc1	76.1*	14.4	-1.7	4.1	10.2	83.8*	27.0*	47.0	24.7*
